A selection: hits, their analogues and other compounds. The true share with any hit is near 4.8%.
Calb FLC: C. albicans growth inhibition with fluconazole, primary screen, CaCi-2 strain, Alamar Blue fluorescence. hit rate 0.57% among 300,000. AID 1979, 2009. C. albicans CaCi-2 (fluconazole-resistant clinical isolate) + fluconazole, 48 h. growth inhibition, % (test concentration not listed);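 active = growth inhibition above about 58% in most replicates, limit read from the data, passing the limit was not always enough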;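 note: all wells also contain fluconazole at 8 µg/ml as a sub-toxic cotreatment; 0% = median of DMSO wells and 100% = median of geldanamycin control wells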
NALP1 inh: NALP1 inflammasome inhibitors in reconstituted yeast, colorimetric, S. cerevisiae, triplicate retest; S. cerevisiae NALP1/ASC/caspase-1 growth, X-gal OD620, 72 h; hit rate 0.61% among 280,000; AID 2071, 2009; inhibition, % at 10 µM; in the data active = inhibition mostly above about 24%, no sharp cut-off; inactive = mostly below about 32%
ATG4B inh: ATG4B protease inhibitors, primary screen, biochemical, fluorescence, uHTS; hit rate 0.51% among 340,000; AID 504462, 2011; inhibition, % at 8.33 µM; ATG4B cleavage of LC3-PLA2, NBD-HPC fluorescence, 1 h; in the data active = inhibition above about 40%
UCH37 inh: inhibitors of human UCH37 deubiquitinase, primary screen, biochemical, Ub-AMC cleavage, fluorescence. purified proteasome/UCH37. inhibition, % (test concentration not listed). Ubiquitin carboxyl-terminal hydrolase isozyme L5 (Homo sapiens), Q9Y5K5. hit rate 0.33% among 330,000;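 active = mean inhibition over replicate wells above about 20%, limit read from the data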;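 note: 0% = compound-free wells with enzyme and 100% = wells lacking proteasome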
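Assay system: Proteasome-bound UCH37. Buffer or medium: pH 7.4 Tris-HCl (50 mM) with ovalbumin, ATP-MgCl2, DTT. Incubation: 30 min preincubation with enzyme, 25 min cleavage at room temperature. Measured by: fluorescence, ex 355 nm, em 460 nm. Read-out basis: percent inhibition. Control set: wells without proteasome as full block, compound-free enzyme plus substrate as uninhibited.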
ALR inh: inhibitors of human ALR sulfhydryl oxidase, primary screen, biochemical, H2O2 detection, HRP-luminol luminescence, single point; inhibition, % (test concentration not listed); purified ALR, DTT oxidation; FAD-linked sulfhydryl oxidase ALR (Homo sapiens), P55789; hit rate 3.8% among 290,000;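 active = mean replicate inhibition above about 79%, with every replicate also reaching it, limit read from the data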
Target sequence (P55789 whole entry, looked up): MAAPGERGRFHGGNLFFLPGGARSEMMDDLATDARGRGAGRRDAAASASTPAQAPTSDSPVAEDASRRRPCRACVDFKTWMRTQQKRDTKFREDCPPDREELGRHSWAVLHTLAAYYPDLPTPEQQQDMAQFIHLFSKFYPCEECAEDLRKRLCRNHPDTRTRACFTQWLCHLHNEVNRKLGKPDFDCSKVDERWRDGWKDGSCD
NLRP3 yeast inh: NALP3 inflammasome inhibitors in reconstituted yeast, primary screen, luminescence, uHTS | Yeast reconstituted NLRP3/ASC/caspase-1, beta-gal luminescence, 24 h | inhibition, % at 10 µM | hit rate 0.39% among 330,000 | AID 2825, 2010;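 active = inhibition of 50% or more; inactive = inhibition below 50%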;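 note: plate controls were induced DMSO wells for no effect and uninduced yeast grown without galactose for full effect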
Active calls of the source: *; i = inactive; / = no result given.

SMILES	Calb FLC	NALP1 inh	ATG4B inh	UCH37 inh	ALR inh	NLRP3 yeast inh
CN1CCN(CCn2c(=S)[nH]c3ccccc3c2=O)CC1	0.2	6.1	-5.7	0.8	14.6	7.5
CCCC(=O)Nc1sc(C(=O)Nc2cccc(N)c2)c(C)c1C(=O)OC	4.7	2.7	-12.8	-0.2	98.3*	3.7
CSc1ccc(Cl)c(C(=O)N(C)CC(=O)Nc2ccc(N3CCOCC3)cc2)c1	-0.4	/	-1.9	4.7	89.2*	12.0
Cc1cccc(C(=O)N2CCN=C2SCc2ccc([N+](=O)[O-])cc2)c1	-11.8	3.1	-1.4	4.1	98.9*	5.6
O=C(Nc1ccc(-c2n[nH]c(=S)o2)cc1)c1ccccc1Br	0.2	-9.8	-1.8	5.0	86.3*	23.7
NC(=NO)c1cccn1Cc1ccccc1[N+](=O)[O-]	/	/	/	1.0	/	/
O=C1/C(=C/c2cccnc2)SC(=S)N1Nc1ccccc1	-1.7	-2.4	-4.5	0.1	92.3*	18.4
Cc1cccc(N2CCN(C(=O)CCCn3c(=O)[nH]c4ccsc4c3=O)CC2C)c1 (configuration not stated)	27.4	15.7	-3.7	-0.5	98.4*	3.7
O=C(NNC(=S)Nc1ccc(Cl)cc1)c1ccccc1OC(F)F	102.4*	25.9	-0.4	2.9	/	14.4
CCNc1ccc(S(=O)(=O)N(C)C)cc1NCC(=O)Nc1ccccc1Cl	-21.6	-0.4	-1.7	1.0	98.7*	14.5
CSC1=C(C#N)C(=O)NC(c2ccccc2O)S1 (configuration not stated)	15.5	/	14.4	11.2	98.3*	5.9
CN(C)c1ccc(NC(=O)N2CCOCC2)cc1	-2.0	-50.0	5.6	2.1	99.0*	7.4
Cc1ccc(N2C(=O)C3CCC(C)(C2=O)C3(C)C)cc1 (configuration not stated)	-1.9	15.6	-3.8	2.3	/	-3.3
O=C(CN1CCCc2ccccc21)NN=Cc1c(O)ccc2ccccc12	/	/	/	-1.4	/	/
COc1cc(C(=O)NN=Cc2ccc(OC(=O)c3ccccc3Cl)c(OC)c2)ccc1O	/	/	/	1.8	/	/
COC(=O)c1sc(NC(=O)c2ccc(Cn3cc(Cl)cn3)o2)c(C#N)c1C	3.1	23.3	-11.8	2.3	88.5*	5.2
NC(=O)SCC(=O)Nc1ccc(Cl)cc1	3.6	4.1	-18.2	1.3	99.2*	2.9
CC(NC(=O)c1ccco1)C(c1cccs1)N1CCN(c2ccc(F)cc2)CC1 (configuration not stated)	14.9	7.6	-7.3	2.3	99.1*	-4.4
CCOC(=O)c1ccc2[nH]c3c(c2c1)CCCC3O (configuration not stated)	27.8	5.1	-13.1	1.3	-2.4	19.6
Cc1nnc(SCC(=O)Nc2ccccc2)c2ccccc12	-5.3	-8.7	-9.6	11.1	98.9*	15.4
CCc1n[nH]c2c1C(=NO)CCC2	/	/	/	-0.9	/	/
CC(=C/c1ccccc1)/C=N/n1c(-c2ccco2)n[nH]c1=S	45.3	5.6	-1.7	/	97.4*	23.3
CSC(=Nc1ccccc1)C1=C(O)COC1=O	-6.1	-90.8	2.7	1.7	96.9*	13.0
CCN(CC)c1ccc(-n2cc3c(=O)n(C)c(=O)n(C)c3c2)cc1	11.1	18.1	-1.0	-92.4	73.3	25.2
O=C(NN=Cc1ccc(O)cc1)Nc1cccc2nsnc12	/	/	/	-7.0	/	/
COC(=O)c1c(NC(=O)CCc2ccc(C)o2)sc(C)c1C	-9.4	-4.8	11.6	-2.8	97.1*	22.2
COc1cccc(-c2nc(CS(=O)CC(=O)NCCc3ccc(C)cc3)c(C)o2)c1 (configuration not stated)	27.8	-10.8	-3.1	2.2	13.7	-3.7
Cc1ccc(NC(=O)C2CCCN2C(=O)NC2CCCCC2)cc1 (configuration not stated)	-42.2	25.3*	0.3	0.2	-9.9	20.6
CC(=NOc1nc(C)cc(C)n1)c1ccc(Cl)cc1Cl	/	/	/	-1.2	/	/
